The values below come from ChEMBL document CHEMBL3739335, “Phosphonooxymethyl Prodrug of Triptolide: Synthesis, Physicochemical Characterization, and Efficacy in Human Colon Adenocarcinoma and Ovarian Cancer Xenografts” (J Med Chem, 2015).

A short description of data set [1]: Chemical stability of the compound in buffer assessed as compound remaining at pH 7.4 after 4 hrs by HPLC analysis. The following applies: read-out: Stability. Format: physicochemical.
The next data set deals with A2780. Put plainly: Antitumor activity against human A2780 cells xenografted in athymic nude mouse at 0.6 to 0.9 mg/kg, ip and po administered for 30 days. It is filed as functional, organism-based. The gist of the method:
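Female athymic nude mice, 7–9 weeks, implanted s.c. on right or left flank with 2.5 × 10^6 A2780 cells (ECACC, mycoplasma/rodent-pathogen tested) in 50% Matrigel/50% RPMI 1640; randomized at mean tumor 188 mm3, 10/group. Dosed daily for 30 days IP or by oral gavage in USP saline, 0.2 mL. Tumor volume by caliper (L × W2/2), tumor weight at necropsy, survival, body weight.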
On the technique in general: In xenograft studies the graft and the host belong to different species.

A short description of data set [2]: Stability of the compound in simulated gastric fluid assessed as compound remaining after 24 hrs by HPLC analysis.
Data set [3] deals with Mus musculus. The data set is described as follows: Toxicity in athymic nude mouse xenografted with human A2780 cells assessed as morbidity at 0.6 to 0.9 mg/kg, po administered for 30 days. Format: organism-based. The settings on record: in vivo, 720 h. The essentials:
(§1)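 Female athymic nude mice, 7–9 weeks old, received 2.5 × 10^6 A2780 cells subcutaneously in the flank in 50% Matrigel/RPMI 1640. Mice were randomized at a mean tumor volume of 188 mm3, 10 per group. Daily oral gavage in USP saline (0.2 mL) for 30 days, dosed on group-mean body weight. Clinical signs, survival and body weights were recorded.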

In data set [4] the test system is Mus musculus. Put plainly: Toxicity in athymic nude mouse xenografted with human A2780 cells assessed as anorexia at 1.2 mg/kg, po administered for 30 days. The settings on record: in vivo, 720 h. It is filed as organism-based. The essentials:
as §1

The nature of data set [5]: Stability of the compound in simulated gastric fluid assessed as compound remaining after 2 hrs by HPLC analysis.
A short description of data set [6]: Chemical stability of the compound in buffer assessed as compound remaining at pH 6 after 24 hrs by HPLC analysis. The settings on record: read-out: Stability. It is filed as physicochemical.
Data set [7] in a line: Chemical stability of the compound in buffer assessed as compound remaining at pH 2 after 2 hrs by HPLC analysis. Format: physicochemical. The settings on record: read-out: Stability.
Data set [8] in a line: Half life of the compound in buffer at 25 degC at pH 7.4. It is filed as ADME. The essentials:
(§2)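 Pseudo-first-order kobsd at each temperature was fitted to an Arrhenius plot, which was extrapolated to 25 and 4 °C. t1/2 and t90 (time for 10% loss) were calculated from the extrapolated kobsd.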

Data set [9] in a line: Chemical stability of the compound in buffer assessed as compound remaining at pH 9 after 8 hrs by HPLC analysis. It is filed as physicochemical. The settings on record: read-out: Stability.
Data set [10] in a line: Chemical stability of the compound in buffer assessed as compound remaining at pH 2 after 1 hr by HPLC analysis. It is filed as physicochemical. The settings on record: read-out: Stability.
Data set [11] has as its system Mus musculus. Put plainly: Toxicity in athymic nude mouse xenografted with human A2780 cells assessed as survival at 0.6 to 0.9 mg/kg, ip administered for 30 days. Format: organism-based. The settings on record: in vivo, 720 h. The gist of the method:
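Female athymic nude mice, 7–9 weeks old, carried subcutaneous flank A2780 xenografts (2.5 × 10^6 cells in 50% Matrigel). Randomized at 188 mm3 mean tumor volume, 10 per group. Daily intraperitoneal dosing in USP saline (0.2 mL) for 30 days, based on group-mean weight. Survival and clinical signs were monitored.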

Data set [12] has as its system Mus musculus. The data set is described as follows: Toxicity in athymic nude mouse xenografted with human HT-29 cells assessed as skin irritation at 0.9 mg/kg, ip administered 14 days measured post last dose. It is filed as organism-based. The settings on record: in vivo, 336 h.
The nature of data set [13]: Second dissociation constant, pKa2 of the compound by 31P NMR analysis. The essentials:
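pKa2 derived from the pH dependence of the observed 31P NMR chemical shift across solutions of varying pH, by sigmoidal fit (titration-type curve); at 25 °C.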

In data set [14] the test system is Mus musculus. Put plainly: Toxicity in athymic nude mouse xenografted with human A2780 cells assessed as moribund condition at 1.2 mg/kg, po administered for 30 days. Format: organism-based. The settings on record: in vivo, 720 h. The essentials: as §1
Data set [15] has as its system Mus musculus. Put plainly: Toxicity in athymic nude mouse xenografted with human HT-29 cells assessed as mortality at 0.9 mg/kg, ip administered for 4 weeks. It is filed as organism-based. The following applies: in vivo, 672 h. The essentials:
(§3)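 Female athymic nude mice, 7–9 weeks old, received 1.74 × 10^6 HT-29 cells subcutaneously in the right flank in 50% Matrigel/McCoy's 5A. Randomized at 110 mm3, 10 per group. Intraperitoneal dosing in USP saline (0.2 mL) over a 28-day period on the stated schedule. Body weights were taken twice weekly; clinical signs and survival were recorded.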

The nature of data set [16]: Chemical stability of the compound in buffer assessed as pseudo-first-order rate constant at 25 degC at pH 7.4 by Arrhenius plot analysis. It is filed as physicochemical. The essentials:
as §2

The nature of data set [17]: Stability of the compound in simulated intestinal fluid assessed as compound remaining at pH 7.5 after 4 hrs by HPLC analysis. It is filed as ADME. The settings on record: read-out: Stability. The essentials: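 Drug incubated in simulated gastric fluid or simulated intestinal fluid and sampled at 0, 1, 2, 4, 8 and 24 h. Percent remaining was measured by reversed-phase C18 HPLC with photodiode-array detection, using a 20-min gradient of 10–70% acetonitrile against 10 mM sodium phosphate buffer at pH 7.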

Data set [18] has as its target T1, Alkaline phosphatase, tissue-nonspecific isozyme (Bos taurus, UniProt P09487).
T1 sequence (P09487 whole entry): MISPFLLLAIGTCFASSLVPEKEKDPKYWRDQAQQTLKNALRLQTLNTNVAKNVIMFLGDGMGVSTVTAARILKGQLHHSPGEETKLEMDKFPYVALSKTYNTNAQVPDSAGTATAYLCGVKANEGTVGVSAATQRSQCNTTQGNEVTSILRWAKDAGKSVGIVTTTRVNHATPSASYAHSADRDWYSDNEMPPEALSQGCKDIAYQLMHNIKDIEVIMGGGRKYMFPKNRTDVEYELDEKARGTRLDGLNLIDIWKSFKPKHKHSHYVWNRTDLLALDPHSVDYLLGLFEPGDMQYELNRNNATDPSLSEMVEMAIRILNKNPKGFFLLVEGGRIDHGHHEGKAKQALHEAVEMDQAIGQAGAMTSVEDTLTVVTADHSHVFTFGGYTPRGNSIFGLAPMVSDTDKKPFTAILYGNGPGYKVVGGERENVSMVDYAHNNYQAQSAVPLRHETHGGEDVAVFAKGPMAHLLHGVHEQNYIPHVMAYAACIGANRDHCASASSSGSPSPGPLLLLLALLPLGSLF
Put plainly: Prodrug conversion in glycine buffer assessed as bovine intestinal mucosal alkaline phosphatase-mediated triptolide and formaldehyde formation at pH 9.8. It is filed as ADME. The settings on record: cattle, isolated protein.

Data set [19] is described as follows: Chemical stability of the compound in buffer assessed as compound remaining at pH 4 after 24 hrs by HPLC analysis. Format: physicochemical. The settings on record: read-out: Stability.
Data set [20] in a line: Chemical stability of the compound in buffer assessed as compound remaining at pH 1 after 4 hrs by HPLC analysis. Format: physicochemical. The following applies: read-out: Stability.
The test system of data set [21] is Mus musculus. The data set is described as follows: Toxicity in athymic nude mouse xenografted with human HT-29 cells assessed as necrosis at 0.9 mg/kg, ip administered 14 days measured post last dose. It is filed as organism-based. The settings on record: in vivo, 336 h. The essentials:
as §3

Data set [22] is described as follows: Chemical stability of the compound in buffer assessed as compound remaining at pH 1 after 24 hrs by HPLC analysis. It is filed as physicochemical. The following applies: read-out: Stability.

Calls of active or inactive are those of the source. No cut-off for these calls is given here.

Consider `CC(C)[C@]12O[C@H]1[C@@H]1O[C@]13[C@]1(O[C@H]1C[C@H]1C4=C(CC[C@@]13C)C(=O)OC4)[C@@H]2OCOP(=O)([O-])[O-].[Na+].[Na+]` [MINNELIDE], for which the remaining at 4 h was 100% in [1], 100% in data set [17] and 62% in data set [20]. In addition, the result in the data set on A2780 was Active. For the same compound, the remaining at 24 h in data set [2] was 0%; in data set [6] it was 99%; in data set [19], 99%; in data set [22], 0%. Moreover, the Activity result with Mus musculus [3] is reported as “Toxic”; in the data set with Mus musculus [4] it was “Toxic”; with Mus musculus [11] it was “Non-toxic”; in the data set on Mus musculus [12], “Toxic”; in the data set with Mus musculus [14], “Toxic”; in the data set with Mus musculus [15], “Toxic”. The Activity entry in the data set with Mus musculus [21] was “Toxic”. Also, the remaining at 2 h in [5] was 85%; in data set [7], 97%. Besides, the t1/2 in data set [8] was 0.92 yr. Further, the remaining at 8 h in data set [9] came out at 100%. Also, the remaining at 1 h in data set [10] was 98%. The compound further gave a pKa in [13] of 6.61. For the same compound, in [16], the K was 8.6 ×10⁻⁵ /hr. Moreover, in data set [18], the Drug metabolism result is recorded as “metabolite_detected”.
